pEC50, pIC50, pKi: −log10 of the molar value.
Legend:
[1] = target: Neuronal acetylcholine receptor subunit alpha-7 (Rattus norvegicus) (UniProt Q05941); assay: Agonist activity at rat alpha7 nicotinic acetylcholine receptor expressed in Xenopus oocytes assessed as stimulation of channel currents at 32 uM at holding potential of -60/-90 mV by electrophysiology method relative to 50 uM nicotine; format: functional, cell-based; details: Oocyte
How it was run: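 Xenopus oocytes defolliculated with collagenase (1.3 mg/mL, 3 h), injected with 10-50 ng rat α7 cRNA, kept in Barth's saline up to 2 weeks. Voltage clamp at -60 or -90 mV; current evoked by compound at 32 μM given as % of the 50 μM nicotine response (set to 100%).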

[2] = target: T1, 5-hydroxytryptamine receptor 3A (Mus musculus, UniProt P23979); assay: Displacement of [3H]LY278584 from mouse 5HT3 receptor expressed in HEK293 cells; format: cell-based
T1 sequence (P23979 whole entry): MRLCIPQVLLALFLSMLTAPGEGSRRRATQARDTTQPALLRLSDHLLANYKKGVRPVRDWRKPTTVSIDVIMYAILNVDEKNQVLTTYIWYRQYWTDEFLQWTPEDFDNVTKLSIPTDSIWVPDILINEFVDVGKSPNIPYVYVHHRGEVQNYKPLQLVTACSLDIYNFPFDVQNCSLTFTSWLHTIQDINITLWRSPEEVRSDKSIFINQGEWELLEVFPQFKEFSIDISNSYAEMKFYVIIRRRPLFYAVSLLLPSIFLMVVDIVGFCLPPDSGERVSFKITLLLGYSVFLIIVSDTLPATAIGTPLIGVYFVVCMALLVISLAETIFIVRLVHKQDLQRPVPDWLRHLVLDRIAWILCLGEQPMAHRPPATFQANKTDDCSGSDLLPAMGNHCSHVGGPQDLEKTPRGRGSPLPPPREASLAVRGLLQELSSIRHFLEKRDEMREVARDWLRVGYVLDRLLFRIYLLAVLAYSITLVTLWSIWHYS
How it was run: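 Mouse 5-HT3A in HEK293 cell homogenate, 20 mM Tris-HCl pH 7.4 with 154 mM NaCl. [3H]LY278584 1 nM final; nonspecific binding with 10 μM ICS205-930; 60 min at 37 °C, then filtration onto PEI-soaked GF/B. Ki by Cheng-Prusoff; mean of three six-point curves in triplicate in one assay; tropisetron standard.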

[3] = target: Neuronal acetylcholine receptor subunit alpha-7 (Rattus norvegicus, UniProt Q05941); assay: Displacement of [125I]BTX from rat alpha7 nicotinic acetylcholine receptor expressed in GH4C1 cells; format: cell-based, GH4-C1
Neuronal acetylcholine receptor subunit alpha-7, sequence (Q05941 whole entry): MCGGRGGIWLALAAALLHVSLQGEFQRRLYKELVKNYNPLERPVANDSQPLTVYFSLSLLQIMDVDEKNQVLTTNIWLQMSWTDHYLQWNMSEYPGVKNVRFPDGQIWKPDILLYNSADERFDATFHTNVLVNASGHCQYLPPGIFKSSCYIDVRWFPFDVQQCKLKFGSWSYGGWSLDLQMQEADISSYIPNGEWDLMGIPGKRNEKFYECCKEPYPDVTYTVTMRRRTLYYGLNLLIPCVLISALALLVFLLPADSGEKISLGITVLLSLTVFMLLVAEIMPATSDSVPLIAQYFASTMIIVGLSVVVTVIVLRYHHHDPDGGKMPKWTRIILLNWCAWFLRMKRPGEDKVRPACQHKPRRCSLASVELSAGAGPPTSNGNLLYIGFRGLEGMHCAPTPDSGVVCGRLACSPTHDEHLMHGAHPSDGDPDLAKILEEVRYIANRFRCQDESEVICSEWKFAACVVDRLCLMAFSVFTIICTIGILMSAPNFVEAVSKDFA
How it was run: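 GH4C1 membranes (20 mM HEPES, 118 mM NaCl, 4.5 mM KCl, 2.5 mM CaCl2, 1.2 mM MgSO4, pH 7.5) incubated 2 h at 37 °C with [125I]α-bungarotoxin 0.4 nM final. Nonspecific binding with 1 μM methyllycaconitine; filtration onto PEI-treated GF/B filters. Ki = IC50/(1+[L]/KD); six-point curves in triplicate; geometric mean with 95% CI.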

[4] = Agonist activity at human alpha7 nAChR/mouse 5HT3 chimeric receptor expressed in SH-EP1 cells assessed as increase in intracellular calcium level; format: functional, cell-based
How it was run: (§1)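 α7-5HT3 chimera stably in SH-EP1 cells grown to confluence; loaded with Calcium Green 1 AM (2 μM final) 60 min at 37 °C. Compound added directly; calcium rise read by FLIPR (excitation 488 nm, emission >525 nm).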

[5] = Agonist activity at human alpha7 nAChR/mouse 5HT3 chimeric receptor expressed in SH-EP1 cells assessed as increase in intracellular calcium level relative to 100 uM nicotine; format: functional; how it was run: as §1
[6] = target: T2, 5-hydroxytryptamine receptor 3A (Homo sapiens, UniProt P46098); assay: […] at human 5HT3 receptor expressed in human skin epithelial cells assessed as stimulation of calcium flux by FLIPR assay; format: functional, cell-based, Epithelial cell
T2 sequence (P46098 whole entry): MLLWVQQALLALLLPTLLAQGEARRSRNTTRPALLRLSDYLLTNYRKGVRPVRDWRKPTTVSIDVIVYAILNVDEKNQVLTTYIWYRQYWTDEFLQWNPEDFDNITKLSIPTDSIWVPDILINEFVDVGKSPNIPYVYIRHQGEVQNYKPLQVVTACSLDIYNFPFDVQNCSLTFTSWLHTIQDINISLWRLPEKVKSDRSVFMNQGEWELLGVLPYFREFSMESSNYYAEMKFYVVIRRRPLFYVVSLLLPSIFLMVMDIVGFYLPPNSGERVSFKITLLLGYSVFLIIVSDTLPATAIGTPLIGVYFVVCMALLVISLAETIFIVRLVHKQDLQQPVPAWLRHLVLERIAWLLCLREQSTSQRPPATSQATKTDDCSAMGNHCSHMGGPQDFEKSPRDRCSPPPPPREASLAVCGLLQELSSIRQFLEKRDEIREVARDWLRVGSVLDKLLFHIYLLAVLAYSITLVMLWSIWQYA
How it was run: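 Human 5-HT3A stably in human skin epithelial cells, plated 15 000 cells/well 2 days ahead; loaded 1 h at 37 °C with Fluo-4 (8 μM final), washed into HBSS with 20 mM Tris-HEPES, 1 μM atropine, 4 mM Ca2+, pH 7.4. Compound added 2 min, then 5-HT challenge (250 nM final) 2 min; FLIPR calcium read.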

CHO = assay: Toxicity in CHO cells assessed as induction of DNA fragments by in vitro micronucleus assay; format: cell-based, Cricetulus griseus; details: chinese hamster
[7] = target: Voltage-gated inwardly rectifying potassium channel KCNH2 (Homo sapiens, UniProt Q12809)
Voltage-gated inwardly rectifying potassium channel KCNH2, sequence (Q12809 whole entry): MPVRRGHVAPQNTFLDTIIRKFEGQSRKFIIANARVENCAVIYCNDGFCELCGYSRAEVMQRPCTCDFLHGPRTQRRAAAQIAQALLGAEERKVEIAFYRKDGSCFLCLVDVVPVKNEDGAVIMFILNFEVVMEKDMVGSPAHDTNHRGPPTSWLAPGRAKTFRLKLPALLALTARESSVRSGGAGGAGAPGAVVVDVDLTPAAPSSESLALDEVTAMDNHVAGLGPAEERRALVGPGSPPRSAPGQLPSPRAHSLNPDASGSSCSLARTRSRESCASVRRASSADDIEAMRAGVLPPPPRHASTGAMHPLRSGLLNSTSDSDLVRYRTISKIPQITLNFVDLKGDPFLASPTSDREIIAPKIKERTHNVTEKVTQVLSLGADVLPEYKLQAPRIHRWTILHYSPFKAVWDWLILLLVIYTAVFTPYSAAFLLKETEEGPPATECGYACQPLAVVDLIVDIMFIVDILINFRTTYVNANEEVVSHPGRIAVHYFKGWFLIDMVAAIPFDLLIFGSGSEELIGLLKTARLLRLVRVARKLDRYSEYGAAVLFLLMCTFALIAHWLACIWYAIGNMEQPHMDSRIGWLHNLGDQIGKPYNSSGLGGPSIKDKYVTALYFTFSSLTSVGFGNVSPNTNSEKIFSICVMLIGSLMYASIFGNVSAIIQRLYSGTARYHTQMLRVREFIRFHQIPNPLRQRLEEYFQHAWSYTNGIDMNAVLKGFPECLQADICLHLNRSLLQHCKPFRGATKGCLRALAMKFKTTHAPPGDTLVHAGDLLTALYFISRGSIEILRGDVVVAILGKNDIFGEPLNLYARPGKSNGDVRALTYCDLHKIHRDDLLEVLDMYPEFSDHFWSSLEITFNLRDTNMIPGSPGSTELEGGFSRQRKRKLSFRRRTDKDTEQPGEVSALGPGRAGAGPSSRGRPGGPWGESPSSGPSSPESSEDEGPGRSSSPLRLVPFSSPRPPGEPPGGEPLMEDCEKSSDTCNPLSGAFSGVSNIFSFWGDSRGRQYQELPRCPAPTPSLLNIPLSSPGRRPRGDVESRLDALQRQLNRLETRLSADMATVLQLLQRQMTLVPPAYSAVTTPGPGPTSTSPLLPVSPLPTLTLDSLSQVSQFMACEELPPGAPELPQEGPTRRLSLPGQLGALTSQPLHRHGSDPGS

[8] = Selectivity for rat alpha7 nicotinic acetylcholine receptor over mouse 5HT3 receptor
[9] = target: Neuronal acetylcholine receptor; alpha3/beta4 (Homo sapiens, UniProt P30926+P32297); assay: Displacement of [3H]epibatidine from alpha3beta4 nAChR expressed in IMR32 cells; format: cell-based, IMR-32
Neuronal acetylcholine receptor; alpha3/beta4, sequence (P30926 whole entry): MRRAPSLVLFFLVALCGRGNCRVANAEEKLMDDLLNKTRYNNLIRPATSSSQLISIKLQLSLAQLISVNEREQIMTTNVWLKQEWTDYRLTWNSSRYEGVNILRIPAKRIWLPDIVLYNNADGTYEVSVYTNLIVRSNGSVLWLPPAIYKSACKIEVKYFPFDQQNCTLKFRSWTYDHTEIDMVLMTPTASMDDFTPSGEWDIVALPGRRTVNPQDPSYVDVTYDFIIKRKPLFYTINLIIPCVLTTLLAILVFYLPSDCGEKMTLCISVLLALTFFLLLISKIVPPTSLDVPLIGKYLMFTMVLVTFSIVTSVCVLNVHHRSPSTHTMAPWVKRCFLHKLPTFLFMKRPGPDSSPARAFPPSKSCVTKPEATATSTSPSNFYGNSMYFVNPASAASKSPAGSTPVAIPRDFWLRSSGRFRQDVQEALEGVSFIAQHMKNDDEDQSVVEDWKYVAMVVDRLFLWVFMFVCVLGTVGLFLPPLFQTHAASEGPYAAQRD
Neuronal acetylcholine receptor; alpha3/beta4, sequence (P32297 whole entry): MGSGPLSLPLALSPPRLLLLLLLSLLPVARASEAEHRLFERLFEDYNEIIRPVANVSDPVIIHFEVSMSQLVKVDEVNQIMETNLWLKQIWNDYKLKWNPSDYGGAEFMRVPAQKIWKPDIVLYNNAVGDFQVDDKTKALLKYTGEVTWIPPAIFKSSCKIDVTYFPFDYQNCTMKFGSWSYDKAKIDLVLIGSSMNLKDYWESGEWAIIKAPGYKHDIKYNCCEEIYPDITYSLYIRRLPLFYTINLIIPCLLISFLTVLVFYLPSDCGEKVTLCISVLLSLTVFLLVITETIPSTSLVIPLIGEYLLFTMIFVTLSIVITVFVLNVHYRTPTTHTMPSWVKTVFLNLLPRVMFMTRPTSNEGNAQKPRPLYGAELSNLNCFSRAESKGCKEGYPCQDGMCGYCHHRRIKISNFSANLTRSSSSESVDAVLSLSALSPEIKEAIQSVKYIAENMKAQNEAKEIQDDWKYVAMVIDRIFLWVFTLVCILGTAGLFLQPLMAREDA
How it was run: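 Alpha3β4 binding in IMR32 cells with [3H]epibatidine radioligand. Six-point concentration-response curve run in triplicate and averaged.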

Neuronal acetylcholine receptor subunit alpha-7 (Rattus norvegicus), sequence (Q05941 whole entry): as the sequence (Q05941 whole entry) above

| SMILES | Activity [1] [%] | pKi [2] | pKi [3] | pEC50 [4] | Efficacy [5] [%] | pIC50 [6] | Activity (CHO) | pIC50 [7] | Ratio Ki [8] | pIC50 [9] |
| --- | --- | --- | --- | --- | --- | --- | --- | --- | --- | --- |
| c1cnc2nc(N3CCN4CCC3CC4)oc2c1 | 220 | 6.24 | 7.52 |  |  |  |  |  |  |  |
| c1cc2oc(N3CCN4CCC3CC4)nc2nc1C1CCCC1 |  | < 5.28 | 8.28 | 6.28 | 54 |  |  |  |  |  |
| Cc1nc2nc(N3CCN4CCC3CC4)oc2cc1Cl |  | 6.61 | 8.50 | 6.80 | 58 | 7.15 | Non-toxic | 4.79 |  |  |
| Brc1ccc2oc(N3CCN4CCC3CC4)nc2c1 | 78 | > 7.77 | 8.67 |  |  |  |  |  |  |  |
| c1ccc(-c2ccc3oc(N4CCN5CCC4CC5)nc3n2)cc1 |  | < 5.45 | 8.49 | 6.49 | 71 |  |  |  | 3 |  |
| CCc1ccc2oc(N3CCN4CCC3CC4)nc2n1 |  | < 5.28 | 7.73 | 7.00 | 34 | 5.48 | Non-toxic |  |  |  |
| Cc1nc2nc(N3CCN4CCC3CC4)oc2cc1F |  | 6.26 | 7.82 | 5.68 | 36 |  |  |  |  |  |
| Clc1cnc2nc(N3CCN4CCC3CC4)oc2c1 |  | 5.86 | 9.00 | 6.80 | 83 | 6.32 |  |  |  |  |
| c1cc2oc(N3CCN4CCC3CC4)nc2nc1N1CCCC1 |  | 5.20 | 8.72 | 6.33 | 67 |  |  |  |  |  |
| Cc1ccc2oc(N3CCN4CCC3CC4)nc2c1 | 287 | 8.47 | 7.47 |  |  |  |  |  |  |  |
| c1cncc(-c2cnc3nc(N4CCN5CCC4CC5)oc3c2)c1 |  | < 5.27 | 6.92 | 6.37 | 70 |  |  |  |  |  |
| Brc1cnc2nc(N3CCN4CCC3CC4)oc2c1 |  | 6.03 | 8.68 | 6.62 | 64 | 6.11 | Toxic | 5.64 |  |  |
| c1ncc(-c2cnc3nc(N4CCN5CCC4CC5)oc3c2)cn1 |  | < 5.15 | 7.22 |  |  |  |  |  |  |  |
| CCc1cnc2nc(N3CCN4CCC3CC4)oc2c1 |  | < 5.28 | 7.65 | 6.52 | 53 |  |  |  |  |  |
| COc1ccc2oc(N3CCN4CCC3CC4)nc2n1 |  | 6.85 | 7.60 | 6.00 | 56 |  |  |  |  |  |
| CCC(C)c1cnc2nc(N3CCN4CCC3CC4)oc2c1 (stereo unspecified) |  |  | < 6.00 |  |  |  |  |  |  |  |
| CC(C)c1ccc2oc(N3CCN4CCC3CC4)nc2n1 |  | < 5.28 | 8.04 | 6.24 | 68 |  |  |  |  |  |
| c1ccc(Oc2ccc3oc(N4CCN5CCC4CC5)nc3n2)cc1 |  | 5.17 | 7.76 | 6.42 | 63 |  |  |  |  |  |
| c1cc(-c2cnc3nc(N4CCN5CCC4CC5)oc3c2)n[nH]1 |  | < 5.28 | 7.64 | 6.41 | 68 |  |  |  |  |  |

| SMILES | Activity [1] [%] | pKi [2] | pKi [3] | pEC50 [4] | Efficacy [5] [%] | pIC50 [6] | Activity (CHO) | pIC50 [7] | Ratio Ki [8] | pIC50 [9] |
| --- | --- | --- | --- | --- | --- | --- | --- | --- | --- | --- |
| c1cc2oc(N3CCN4CCC3CC4)nc2cn1 | 156 | 5.67 | 6.51 |  |  |  |  |  |  |  |
| c1cc2nc(N3CCN4CCC3CC4)oc2cn1 | 186 | 6.79 | 6.51 |  |  |  |  |  |  |  |
| c1ccc2oc(N3CCN4CCC3CC4)nc2c1 | 183 | 7.89 | 7.65 |  |  |  |  |  |  |  |
| Fc1cnc2nc(N3CCN4CCC3CC4)oc2c1 |  | 5.21 | 7.76 | 6.67 | 64 | 5.61 | Toxic | 5.06 |  |  |
| c1cnc2oc(N3CCN4CCC3CC4)nc2c1 | 182 | 7.04 | 7.39 |  |  |  |  |  |  |  |
| Cc1ccc2nc(N3CCN4CCC3CC4)oc2c1 | 197 | > 7.77 | 7.75 |  |  |  |  |  |  |  |
| c1cc2oc(N3CCN4CCC3CC4)nc2nc1N1CCCCC1 |  | 5.94 | 7.17 | 5.72 | 30 |  |  |  |  |  |
| c1ccc(-c2cnc3oc(N4CCN5CCC4CC5)nc3c2)cc1 |  | 5.43 | 8.64 | 6.58 | 69 |  |  |  |  |  |
| c1ccc(Oc2cnc3nc(N4CCN5CCC4CC5)oc3c2)cc1 |  | 5.71 | 8.38 | 6.21 | 75 |  |  |  |  |  |
| c1ccc(-c2cnc3nc(N4CCN5CCC4CC5)oc3c2)cc1 |  | 5.67 | 8.15 | 6.49 | 71 |  |  |  |  |  |
| Fc1ccccc1-c1ccc2oc(N3CCN4CCC3CC4)nc2n1 |  | < 5.42 | 8.46 | 6.80 | 73 | < 5.14 | Non-toxic | 5.55 |  |  |
| Cc1cnc2nc(N3CCN4CCC3CC4)oc2c1 |  | 5.47 | 8.18 | 5.99 | 55 |  |  |  |  |  |
| O=c1c(Br)ccc2n1C[C@@H]1CNC[C@H]2C1 |  |  |  |  |  |  |  |  |  | 7.81 |
| Fc1ccc2oc(N3CCN4CCC3CC4)nc2c1 | 315 | 8.41 | 7.68 |  |  |  |  |  |  |  |
| Clc1cnc2oc(N3CCN4CCC3CC4)nc2c1 |  |  | 8.59 | 6.64 | 62 |  |  |  |  |  |
| O=C(Oc1ccccc1)N1CCN2CCC1CC2 |  | 5.40 |  |  |  |  |  |  |  |  |
| N#Cc1cnc2nc(N3CCN4CCC3CC4)oc2c1 |  | < 5.28 | 8.21 | 6.29 | 58 |  |  |  |  |  |
| Cc1ccc2nc(N3CCN4CCC3CC4)oc2n1 |  | 6.90 | 7.05 | 5.92 | 59 |  |  |  |  |  |
| Clc1ccc2oc(N3CCN4CCC3CC4)nc2c1 | 122 | 8.92 | 8.72 |  |  |  |  |  |  |  |

Source: ChEMBL document CHEMBL1159071, “Discovery of 4-(5-methyloxazolo[4,5-b]pyridin-2-yl)-1,4-diazabicyclo[3.2.2]nonane (CP-810,123), a novel alpha 7 nicotinic acetylcholine receptor agonist for the treatment of cognitive disorders in schizophrenia: synthesis, SAR development, and in vivo efficacy in cognition models” (J Med Chem, 2010)
